Active and inactive are the calls of the source.

The target of series [1] is T1, 5-hydroxytryptamine receptor 1A (Homo sapiens, UniProt P08908).
T1 sequence (P08908 whole entry): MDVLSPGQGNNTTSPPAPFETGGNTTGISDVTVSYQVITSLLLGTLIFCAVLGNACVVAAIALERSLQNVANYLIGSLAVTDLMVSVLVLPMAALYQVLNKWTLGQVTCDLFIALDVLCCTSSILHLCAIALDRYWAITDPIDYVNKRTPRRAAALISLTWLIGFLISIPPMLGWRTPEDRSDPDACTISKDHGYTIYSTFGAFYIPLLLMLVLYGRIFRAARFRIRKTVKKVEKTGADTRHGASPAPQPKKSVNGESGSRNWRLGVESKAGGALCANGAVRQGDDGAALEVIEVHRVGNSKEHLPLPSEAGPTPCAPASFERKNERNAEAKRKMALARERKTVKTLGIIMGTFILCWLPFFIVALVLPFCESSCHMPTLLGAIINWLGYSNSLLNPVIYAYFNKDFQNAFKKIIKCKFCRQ
The series is described as follows: Displacement of [3H]-8-OH-DPAT from human 5-HT1A receptor expressed in HEK293 cells incubated for 1 hr. The class given is cell-based. The procedure, abridged:
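Membranes from HEK293 cells stably expressing human 5-HT1A receptor, with [3H]-8-OH-DPAT (187 Ci/mmol). Buffer: 50 mM Tris-HCl, 0.1 mM EDTA, 4 mM MgCl2, pargyline, 0.1% ascorbate. Incubation 1 h at room temperature, then filtration. Non-specific binding defined with 5-HT. Triplicates at 7–8 concentrations. Ki by Cheng–Prusoff.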
(Loss of bound radioactivity is the signal in a displacement assay; it reports binding, not function.)

The target in series [2] is 5-hydroxytryptamine receptor 7 (Homo sapiens, UniProt P34969). The series is described as follows: Displacement of [3H]-5-CT from human 5-HT7B receptor expressed in HEK293 cells incubated for 1 hr. The class given is cell-based. The essentials: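 Membranes from HEK293 cells stably expressing human 5-HT7b receptor, with [3H]-5-CT (39.2 Ci/mmol). Buffer: 50 mM Tris-HCl, 4 mM MgCl2, pargyline, 0.1% ascorbate. Incubation 1 h at 37 °C, then rapid filtration and counting of filter radioactivity. Non-specific binding defined with 5-HT. Triplicates at 7–8 concentrations (10^-11 to 10^-4 M). Ki by Cheng–Prusoff.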
Sequence of 5-hydroxytryptamine receptor 7 (P34969 whole entry): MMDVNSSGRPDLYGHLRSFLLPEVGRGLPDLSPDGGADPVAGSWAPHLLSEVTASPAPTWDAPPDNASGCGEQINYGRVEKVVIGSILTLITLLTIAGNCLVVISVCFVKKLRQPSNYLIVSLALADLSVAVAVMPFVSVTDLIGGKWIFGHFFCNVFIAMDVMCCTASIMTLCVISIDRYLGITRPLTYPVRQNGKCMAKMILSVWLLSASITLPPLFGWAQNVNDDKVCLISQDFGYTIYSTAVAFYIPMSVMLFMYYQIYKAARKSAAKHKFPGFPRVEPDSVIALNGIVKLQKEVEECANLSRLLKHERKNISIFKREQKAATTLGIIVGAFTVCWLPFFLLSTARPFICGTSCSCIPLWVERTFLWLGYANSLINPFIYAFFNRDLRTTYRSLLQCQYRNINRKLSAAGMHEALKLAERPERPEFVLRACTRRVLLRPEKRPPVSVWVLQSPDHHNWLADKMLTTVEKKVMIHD

For another series, the target named is D(2) dopamine receptor (Homo sapiens, UniProt P14416). Kind of series: Displacement of [3H]-Raclopride from human dopamine D2L receptor expressed in HEK293 cells incubated for 1 hr. The class given is cell-based. The essentials: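 Membranes from HEK293 cells stably expressing human D2L receptor, with [3H]-raclopride (74.4 Ci/mmol). Buffer: Tris-HCl, EDTA, MgCl2, 120 mM NaCl, 5 mM KCl, 1.5 mM CaCl2, ascorbate. Incubation 1 h at 37 °C, then filtration. Non-specific binding defined with (+)butaclamol. Triplicates at 7–8 concentrations (10^-11 to 10^-4 M). Ki by Cheng–Prusoff.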
Sequence of D(2) dopamine receptor (P14416 whole entry): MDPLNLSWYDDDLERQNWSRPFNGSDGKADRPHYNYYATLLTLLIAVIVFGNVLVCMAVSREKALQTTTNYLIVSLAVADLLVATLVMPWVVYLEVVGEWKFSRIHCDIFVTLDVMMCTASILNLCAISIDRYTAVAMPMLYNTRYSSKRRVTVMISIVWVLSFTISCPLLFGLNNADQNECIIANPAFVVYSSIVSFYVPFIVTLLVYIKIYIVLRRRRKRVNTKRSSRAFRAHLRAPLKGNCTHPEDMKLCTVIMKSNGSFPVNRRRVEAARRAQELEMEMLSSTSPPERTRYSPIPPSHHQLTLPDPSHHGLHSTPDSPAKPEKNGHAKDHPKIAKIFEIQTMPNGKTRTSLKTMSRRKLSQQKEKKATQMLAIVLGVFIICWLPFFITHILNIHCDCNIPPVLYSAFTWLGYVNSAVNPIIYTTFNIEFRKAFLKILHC

In series [3] the target is 5-hydroxytryptamine receptor 2A (Homo sapiens, UniProt P28223). The series is described as follows: Displacement of [3H]-ketanserin from human 5-HT2A receptor expressed in HEK293 cells incubated for 1 hr. The format is cell-based. The procedure, abridged: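 Membranes from HEK293 cells stably expressing human 5-HT2A receptor, with [3H]-ketanserin (66.9 Ci/mmol). Incubation 1 h at 37 °C, then rapid filtration and counting. Triplicates at 7–8 concentrations (10^-11 to 10^-4 M). Ki by Cheng–Prusoff; means of at least three experiments.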
Sequence of 5-hydroxytryptamine receptor 2A (P28223 whole entry): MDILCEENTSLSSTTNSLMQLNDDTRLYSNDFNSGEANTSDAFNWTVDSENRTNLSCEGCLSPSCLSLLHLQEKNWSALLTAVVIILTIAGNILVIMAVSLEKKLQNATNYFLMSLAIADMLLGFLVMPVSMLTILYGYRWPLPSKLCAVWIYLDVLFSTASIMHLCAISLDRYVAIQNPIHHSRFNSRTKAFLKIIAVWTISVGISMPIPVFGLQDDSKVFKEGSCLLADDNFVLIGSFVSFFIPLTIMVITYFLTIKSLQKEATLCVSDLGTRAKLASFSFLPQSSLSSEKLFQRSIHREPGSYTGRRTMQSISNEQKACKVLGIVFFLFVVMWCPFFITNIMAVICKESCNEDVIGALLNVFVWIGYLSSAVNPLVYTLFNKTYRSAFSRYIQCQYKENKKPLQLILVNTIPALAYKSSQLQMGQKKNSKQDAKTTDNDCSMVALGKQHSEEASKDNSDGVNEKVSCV

In series [4] the test system is Mus musculus. The series is described as follows: Antidepressant-like activity in Swiss albino mouse assessed as reduction in immobility time at 10 mg/kg, ip dosed 30 mins before test measured after 6 mins by forced swim test. The class given is functional, organism-based. The procedure, abridged:
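Male Swiss albino mice (22–26 g), 7–12/group, used once; drug suspended in 1% aqueous Tween 80 just before use, given ip 30 min before test. Blind observer. 6-min swim in a glass cylinder (25 × 10 cm) with 10 cm of water at 23–25 °C. Immobility timed over the final 4 min. Data as mean ± SEM; one-way ANOVA, then Bonferroni vs vehicle.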

The test system of series [5] is Mus musculus. Kind of series: Toxicity in Swiss albino mouse assessed as effect on spontaneous locomotor activity at 10 mg/kg, ip dosed 30 mins before test measured after 2 to 6 mins. The format is organism-based. The settings on record: in vivo. The essentials:
(§1)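 Swiss albino mice given reference drug ip 30 min before testing (citalopram in water; SB-269970 suspended in 1% aqueous Tween 80). Ambulation counted from 2 to 6 min in individual cages by activity monitor.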

Series [6] in a line: Intrinsic clearance in mouse liver microsomes at 20 uM at pH 7.4 incubated for 15 mins by UPLC/MS analysis in presence of NADPH. The format is ADME. The note with it: read-out: CLH. Background: Liver microsomes are a subcellular fraction often used to study metabolism.
Series [7] is described as follows: Half life in mouse liver microsomes at 20 uM at pH 7.4 incubated for 15 mins by UPLC/MS analysis in presence of NADPH. The format is ADME. The procedure, abridged: (§2)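 Compound (20 µM) incubated with mouse liver microsomes (0.2 mg/ml) in 100 mM potassium phosphate, pH 7.4, 37 °C. Reaction started with NADPH-regenerating system; blank without NADPH run in parallel. Sampling at 5, 15, 30 and 60 min (some to 120 min), in duplicate. Levallorphan internal standard; UPLC/MS quantitation. t1/2 from ln % remaining vs time.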

A short description of series [8]: Metabolic stability in mouse liver microsomes assessed as retention time of compound at 20 uM at pH 7.4 incubated for 15 mins by UPLC/MS analysis in presence of NADPH. The class given is ADME. The note with it: pH 7.4, 0.25 h. The procedure, abridged:
as §2

Series [9] is described as follows: Drug metabolism in mouse liver microsomes assessed as retention time of N-dealkylated metabolite at 20 uM at pH 7.4 incubated for 15 mins by UPLC/MS analysis in presence of NADPH. The format is ADME. The note with it: pH 7.4, 0.25 h. The essentials: as §2
The subject of series [10] is Mus musculus. Kind of series: Antidepressant-like activity in Swiss albino mouse assessed as reduction in immobility time at 1.25 mg/kg, ip dosed 30 mins before test measured after 6 mins by forced swim test. The class given is functional, organism-based. The procedure, abridged:
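Male Swiss albino mice (22–26 g), 7–12/group, used once; drug in distilled water, given ip 30 min before test. Observer blind to treatment. Mice swam 6 min in a glass cylinder (25 cm high, 10 cm diameter) holding 10 cm of water at 23–25 °C. Immobility (floating, only small head-keeping movements) was timed over the last 4 min. One-way ANOVA, then Bonferroni vs vehicle.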

In series [11] the test system is Mus musculus. The series is described as follows: Toxicity in Swiss albino mouse assessed as effect on spontaneous locomotor activity at 1.25 mg/kg, ip dosed 30 mins before test measured after 2 to 6 mins. The class given is organism-based. The note with it: in vivo. The procedure, abridged:
as §1

Series [12] can be described thus: Drug metabolism in mouse liver microsomes assessed as retention time of hydroxylated metabolite at 20 uM at pH 7.4 incubated for 15 mins by UPLC/MS analysis in presence of NADPH. The format is ADME. The settings on record: pH 7.4, 0.25 h. The essentials:
as §2

For orientation: Ki means a measure of affinity in units of concentration, obtained from inhibition or displacement. The low end stands for tighter binding, the high end for weaker binding. Turning to `CN(C1CCN(CCOc2ccccc2C(C)(C)C)CC1)S(=O)(=O)c1cccc(F)c1`, the Ki in [1] stood at 4510 nM; in [2], 68 nM; at D(2) dopamine receptor, 290 nM; in [3], 1930 nM.

With `CN(C1CCN(CCOc2ccccc2C(C)(C)C)CC1)S(=O)(=O)c1ccccc1`, the Ki was determined as 2350 nM in series [1], 70 nM in series [2], 360 nM on D(2) dopamine receptor and 1250 nM in series [3].

Turning to `CC(C)c1ccccc1OCCN1CCC(N(CC2CC2)S(=O)(=O)c2cnn(C)c2)CC1`, the Ki in series [1] was found to be 214 nM; in series [2] it was 56 nM; at D(2) dopamine receptor, 18 nM; in series [3], 378 nM.

In the case of `CC(C)c1ccccc1OCCN1CCC(N(CC2CC2)S(=O)(=O)c2ccc(F)cc2)CC1`, the Ki in series [1] is 249 nM; in [2], 28 nM; on D(2) dopamine receptor, 20 nM; in series [3] it was 413 nM.

Consider `CC(C)c1ccccc1OCCN1CCC(N(C)S(=O)(=O)c2cnn(C)c2)CC1`, for which the Ki was found to be 346 nM in series [1], 10 nM in series [2], 46 nM on D(2) dopamine receptor and 121 nM in [3].

As to `CN(C1CCN(CCOc2ccccc2C(C)(C)C)CC1)S(=O)(=O)c1ccc(F)cc1`, the Ki in series [1] is 9050 nM; in series [2], 58 nM; at D(2) dopamine receptor, 324 nM; in [3] it was 1070 nM.

`CC(C)c1ccccc1OCCN1CCC(N(C)S(=O)(=O)c2ccccc2)CC1`: the Ki in [1] was 140 nM; in series [2], 9 nM; on D(2) dopamine receptor, 60 nM; in series [3], 264 nM.

On to `CC(C)c1ccccc1OCCN1CCC(N(C)S(=O)(=O)c2ccc(F)cc2)CC1`, for which the Ki in series [1] came to 180 nM; in series [2], 13 nM; on D(2) dopamine receptor, 50 nM; in series [3], 382 nM.

For the compound `CC1CCN(CC[C@H]2CCCN2S(=O)(=O)c2cccc(O)c2)CC1`, the result in the series with Mus musculus [4] was Active. The Activity entry in the series on Mus musculus [5] was “Non-toxic”.

For `CC(C)c1ccccc1OCCN1CCC(N(C)S(=O)(=O)c2cccc(F)c2)CC1`, the Ki in series [1] came out at 190 nM; in [2], 18 nM; on D(2) dopamine receptor, 45 nM; in [3], 230 nM.

For the compound `O=S(=O)(c1ccc(F)cc1)N(CC1CC1)C1CCN(CCOc2ccccc2-c2ccccc2)CC1`, the Ki in [1] was 342 nM; in series [2] it was 18 nM; on D(2) dopamine receptor, 37 nM; in [3], 70 nM.

In the case of `CC(C)(C)c1ccccc1OCCN1CCC(N(CC2CC2)S(=O)(=O)c2ccc(F)cc2)CC1`, the Ki worked out at 14000 nM in series [1], 53 nM in [2], 160 nM on D(2) dopamine receptor and 1330 nM in series [3].

By half-life is commonly meant the time needed for the level to fall by half in the phase considered. Regarding `Cn1cc(S(=O)(=O)NC2CCN(CCOc3ccccc3-c3ccccc3)CC2)cn1`, the microsomal CLint at 20 µM in series [6] was greater than 200 µL/min/mg. For the same compound, the half-life at 20 µM in [7] is less than 20 min. For the same compound, the Retention_time in [8] is 4.45 min; in series [9], 3.85 min.

As for `CN(C)CCCC1(c2ccc(F)cc2)OCc2cc(C#N)ccc21` (stereo not drawn) [CITALOPRAM], the outcome with Mus musculus [10] was Active. Also, the Activity entry in the series on Mus musculus [11] was “Non-toxic”.

Consider `CC(C)c1ccccc1OCCN1CCC(N(CC2CC2)S(=O)(=O)c2cccc(F)c2)CC1`, for which the Ki in [1] worked out at 158 nM; in series [2], 56 nM; at D(2) dopamine receptor, 15 nM; in series [3] it was 429 nM.

In the case of `CN(C1CCN(CCOc2ccccc2-c2ccccc2)CC1)S(=O)(=O)c1ccc(F)cc1`, the Ki in [1] was 30 nM; in series [2], 5 nM; at D(2) dopamine receptor, 54 nM; in [3], 69 nM.

Turning to `CN(C1CCN(CCOc2ccccc2-c2ccccc2)CC1)S(=O)(=O)c1ccccc1`, the Ki in [1] came out at 62 nM; in series [2], 100 nM; on D(2) dopamine receptor, 52 nM; in series [3], 42 nM.

As for `Cn1cc(S(=O)(=O)NC2CCN(CCOc3ccccc3C(C)(C)C)CC2)cn1`, in [6], the microsomal CLint at 20 µM is greater than 200 µL/min/mg. Also, in series [7], the half-life at 20 µM is less than 20 min. The figures for the Retention_time in series [12] and in series [8] were 3.62 min and 4.72 min, respectively.

These data come from ChEMBL document CHEMBL3745654, “N-Alkylated arylsulfonamides of (aryloxy)ethyl piperidines: 5-HT(7) receptor selectivity versus multireceptor profile” (Bioorg Med Chem, 2016).
